One block for each molecule: values may come before it.
Columns and labels:
Coagulation factor X = Coagulation factor X (Homo sapiens, UniProt P00742); assay: Inhibition of human factor 10a
Liver microsomes = assay: Metabolic stability in human liver microsomes assessed as microsomal intrinsic clearance rate; assay type: ADME, Microsome
Procedure, shortened: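 Human liver microsomes, 10-min incubation. Metabolic stability given as % compound remaining. Microsomal intrinsic clearance rate (nmol/min/mg) is based on the % remaining after 10 min.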

[1] = Cytotoxicity against HEK cells; assay type: cell-based; conditions: Homo sapiens, HEK293
[2] = biological target: Vitamin K-dependent protein C (Homo sapiens, UniProt P04070); assay: Inhibition of human activated protein C
Coagulation factor XI = Coagulation factor XI (Homo sapiens, UniProt P03951); assay: Inhibition of human factor 11a
Coagulation factor VII = biological target: T1, Coagulation factor VII (Homo sapiens, UniProt P08709); assay: Inhibition of human factor 7a
T1 sequence (P08709 whole entry): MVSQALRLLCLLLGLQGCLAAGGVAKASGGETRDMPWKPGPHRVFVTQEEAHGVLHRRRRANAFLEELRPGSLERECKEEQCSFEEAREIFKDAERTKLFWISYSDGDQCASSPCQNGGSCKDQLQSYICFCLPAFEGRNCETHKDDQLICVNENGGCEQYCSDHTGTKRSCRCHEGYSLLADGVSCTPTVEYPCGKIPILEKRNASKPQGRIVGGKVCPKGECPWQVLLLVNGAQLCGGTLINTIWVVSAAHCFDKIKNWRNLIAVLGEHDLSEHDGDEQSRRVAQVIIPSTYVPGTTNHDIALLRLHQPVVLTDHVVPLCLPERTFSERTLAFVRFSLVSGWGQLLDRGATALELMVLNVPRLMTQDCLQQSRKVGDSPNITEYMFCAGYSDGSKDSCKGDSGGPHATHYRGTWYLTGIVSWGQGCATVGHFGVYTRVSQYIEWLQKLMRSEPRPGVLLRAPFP

[3] = Inhibition of human chymotrypsin
Plasma kallikrein = Plasma kallikrein (Homo sapiens, UniProt P03952); assay: Inhibition of human plasma kallikrein; assay type: cell-free
Trypsin = Trypsin (Homo sapiens, UniProt P07477+P07478+P35030); assay: Inhibition of human trypsin; assay type: protein assay
Prothrombin = Prothrombin (Homo sapiens, UniProt P00734); assay: Inhibition of human thrombin
Plasminogen = Plasminogen (Homo sapiens, UniProt P00747); assay: Inhibition of human Plasmin
[4] = biological target: Tissue-type plasminogen activator (Homo sapiens, UniProt P00750); assay: Inhibition of human tissue plasminogen activator
[5] = biological target: Urokinase-type plasminogen activator (Homo sapiens, UniProt P00749); assay: Inhibition of human urokinase
[6] = Permeability across Caco-2 cells; assay type: ADME, cell-based; conditions: human, read-out: permeability
[7] = Clearance in dog at 0.5 mg/kg, iv; assay type: ADME, organism-based, Canis lupus familiaris; set-up: dose 0.5 mg/kg, route intravenous; conditions: in vivo
Procedure, shortened: (§1)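 Dogs. Intravenous dose 0.5 mg/kg, used for clearance (L/kg/h), steady-state volume of distribution (L/kg) and iv half-life.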

[8] = Volume of distribution at steady state in dog at 0.5 mg/kg, iv; assay type: ADME, organism-based, Canis lupus familiaris; set-up: dose 0.5 mg/kg, route intravenous; conditions: in vivo, read-out: Vdss; procedure, shortened: as §1
[9] = Half life in dog at 0.5 mg/kg, iv; assay type: ADME, organism-based, Canis lupus familiaris; set-up: dose 0.5 mg/kg, route intravenous; conditions: in vivo; procedure, shortened: as §1
[10] = Half life in dog at 0.2 mg/kg, po; assay type: ADME, organism-based, Canis lupus familiaris; set-up: dose 0.2 mg/kg, route oral; conditions: in vivo
[11] = Bioavailability in dog at 0.2 mg/kg, po; assay type: ADME, organism-based, Canis lupus familiaris; conditions: in vivo; procedure, shortened: as §1

Sequence of Vitamin K-dependent protein C (P04070 43-197 limits assumed): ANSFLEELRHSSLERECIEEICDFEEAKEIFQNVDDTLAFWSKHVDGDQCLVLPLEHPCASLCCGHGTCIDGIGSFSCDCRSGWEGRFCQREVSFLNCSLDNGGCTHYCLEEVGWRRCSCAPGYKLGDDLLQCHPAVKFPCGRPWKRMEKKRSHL
Sequence of Vitamin K-dependent protein C (P04070 212-461 limits assumed): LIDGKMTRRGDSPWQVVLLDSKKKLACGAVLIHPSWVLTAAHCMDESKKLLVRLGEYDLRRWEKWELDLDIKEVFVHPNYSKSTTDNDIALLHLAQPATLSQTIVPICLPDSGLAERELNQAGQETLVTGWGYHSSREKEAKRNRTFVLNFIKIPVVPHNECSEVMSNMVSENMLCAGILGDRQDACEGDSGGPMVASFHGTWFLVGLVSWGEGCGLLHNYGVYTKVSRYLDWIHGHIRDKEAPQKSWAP
Sequence of Tissue-type plasminogen activator (P00750 whole entry): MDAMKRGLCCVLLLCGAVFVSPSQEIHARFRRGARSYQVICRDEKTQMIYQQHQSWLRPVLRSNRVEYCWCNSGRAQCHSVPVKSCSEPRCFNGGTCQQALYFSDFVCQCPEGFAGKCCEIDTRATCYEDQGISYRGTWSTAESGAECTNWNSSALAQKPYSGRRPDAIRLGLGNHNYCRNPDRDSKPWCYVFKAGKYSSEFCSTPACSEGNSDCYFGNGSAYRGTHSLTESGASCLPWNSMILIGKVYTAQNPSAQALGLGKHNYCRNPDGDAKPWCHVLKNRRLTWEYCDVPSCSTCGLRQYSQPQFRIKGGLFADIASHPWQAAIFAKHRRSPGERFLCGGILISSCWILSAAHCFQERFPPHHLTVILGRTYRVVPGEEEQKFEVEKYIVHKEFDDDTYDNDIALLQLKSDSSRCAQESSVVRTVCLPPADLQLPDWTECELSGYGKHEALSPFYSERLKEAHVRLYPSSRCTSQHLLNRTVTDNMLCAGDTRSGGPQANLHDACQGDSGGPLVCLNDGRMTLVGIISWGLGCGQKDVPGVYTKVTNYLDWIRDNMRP
Sequence of Coagulation factor XI (P03951 19-387 limits assumed): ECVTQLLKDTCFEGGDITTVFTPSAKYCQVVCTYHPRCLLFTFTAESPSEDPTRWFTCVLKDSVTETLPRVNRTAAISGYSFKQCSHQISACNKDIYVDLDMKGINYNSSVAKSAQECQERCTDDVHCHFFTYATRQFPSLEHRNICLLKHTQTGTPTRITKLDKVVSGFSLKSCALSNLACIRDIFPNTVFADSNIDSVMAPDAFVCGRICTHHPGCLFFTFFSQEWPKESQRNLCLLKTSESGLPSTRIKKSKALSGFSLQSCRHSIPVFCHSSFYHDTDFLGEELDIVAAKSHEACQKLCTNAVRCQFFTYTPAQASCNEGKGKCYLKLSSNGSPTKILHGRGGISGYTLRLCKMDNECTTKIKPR
Sequence of Coagulation factor XI (P03951 388-625 limits assumed): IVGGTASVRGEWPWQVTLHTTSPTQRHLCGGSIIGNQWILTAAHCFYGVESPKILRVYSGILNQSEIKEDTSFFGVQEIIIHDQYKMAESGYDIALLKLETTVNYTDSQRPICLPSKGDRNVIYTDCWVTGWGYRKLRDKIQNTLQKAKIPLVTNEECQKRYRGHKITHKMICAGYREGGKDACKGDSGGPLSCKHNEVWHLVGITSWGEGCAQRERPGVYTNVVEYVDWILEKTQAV
Sequence of Plasminogen (P00747 97-580 limits assumed): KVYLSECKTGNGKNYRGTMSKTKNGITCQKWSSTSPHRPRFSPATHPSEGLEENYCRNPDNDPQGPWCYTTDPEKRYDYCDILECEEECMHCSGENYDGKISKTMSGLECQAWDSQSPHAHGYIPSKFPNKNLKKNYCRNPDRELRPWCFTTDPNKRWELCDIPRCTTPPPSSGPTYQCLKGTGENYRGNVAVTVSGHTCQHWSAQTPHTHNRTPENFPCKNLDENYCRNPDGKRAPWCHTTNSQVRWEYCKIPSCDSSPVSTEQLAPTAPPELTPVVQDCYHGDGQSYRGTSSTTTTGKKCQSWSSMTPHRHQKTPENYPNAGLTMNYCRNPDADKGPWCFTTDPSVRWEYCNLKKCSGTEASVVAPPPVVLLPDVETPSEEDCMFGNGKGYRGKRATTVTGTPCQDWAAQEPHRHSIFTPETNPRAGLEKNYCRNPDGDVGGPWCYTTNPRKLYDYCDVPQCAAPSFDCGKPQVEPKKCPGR
Sequence of Plasminogen (P00747 581-810 limits assumed): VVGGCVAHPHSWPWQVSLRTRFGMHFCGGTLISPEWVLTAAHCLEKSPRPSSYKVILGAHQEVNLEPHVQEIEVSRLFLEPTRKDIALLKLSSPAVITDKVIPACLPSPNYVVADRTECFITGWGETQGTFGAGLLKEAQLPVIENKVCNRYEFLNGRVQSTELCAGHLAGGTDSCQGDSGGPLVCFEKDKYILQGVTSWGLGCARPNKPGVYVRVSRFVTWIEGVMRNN
Sequence of Coagulation factor X (P00742 41-179 limits assumed): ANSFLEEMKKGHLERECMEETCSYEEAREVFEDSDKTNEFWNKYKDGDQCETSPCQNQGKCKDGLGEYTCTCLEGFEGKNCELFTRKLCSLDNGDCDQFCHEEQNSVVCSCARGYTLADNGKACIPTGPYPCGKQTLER
Sequence of Coagulation factor X (P00742 235-488 limits assumed): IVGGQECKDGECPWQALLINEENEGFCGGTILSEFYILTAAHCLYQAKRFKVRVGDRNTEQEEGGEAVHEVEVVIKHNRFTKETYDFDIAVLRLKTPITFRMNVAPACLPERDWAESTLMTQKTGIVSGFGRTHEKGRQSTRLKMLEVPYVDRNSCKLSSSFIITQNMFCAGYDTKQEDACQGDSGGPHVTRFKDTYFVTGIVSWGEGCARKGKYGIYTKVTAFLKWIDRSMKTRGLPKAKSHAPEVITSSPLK
Sequence of Plasma kallikrein (P03952 20-390 limits assumed): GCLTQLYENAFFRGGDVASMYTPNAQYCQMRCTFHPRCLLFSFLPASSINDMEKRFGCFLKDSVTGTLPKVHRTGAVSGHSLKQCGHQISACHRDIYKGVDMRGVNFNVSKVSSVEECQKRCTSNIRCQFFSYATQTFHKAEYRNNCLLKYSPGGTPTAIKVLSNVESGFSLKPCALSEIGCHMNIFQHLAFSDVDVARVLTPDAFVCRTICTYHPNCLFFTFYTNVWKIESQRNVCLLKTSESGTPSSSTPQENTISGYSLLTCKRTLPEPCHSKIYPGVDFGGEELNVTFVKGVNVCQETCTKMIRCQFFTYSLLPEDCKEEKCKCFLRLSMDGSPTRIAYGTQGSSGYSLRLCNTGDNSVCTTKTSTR
Sequence of Plasma kallikrein (P03952 391-638 limits assumed): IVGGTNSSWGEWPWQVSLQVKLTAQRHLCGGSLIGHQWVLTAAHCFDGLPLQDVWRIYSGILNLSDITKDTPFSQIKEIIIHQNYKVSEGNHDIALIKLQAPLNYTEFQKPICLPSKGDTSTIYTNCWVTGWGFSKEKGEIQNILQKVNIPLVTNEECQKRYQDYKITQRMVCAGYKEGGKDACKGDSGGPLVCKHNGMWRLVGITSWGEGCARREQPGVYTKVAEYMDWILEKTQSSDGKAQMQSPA

Structure (SMILES): CNC(=O)N1C[C@H](NC(=O)c2ccc(-n3ccccc3=O)cc2)[C@H](NC(=O)c2ccc(Cl)s2)C1
- Ki (Coagulation factor X): 0.0011 µM
- CL (Liver microsomes): 0 nmol/mg/min
- IC50 [1]: > 100 µM

- Ki (Coagulation factor X): 0.0028 µM
Structure (SMILES): CCOC(=O)N1C[C@H](NC(=O)c2ccc(-n3ccccc3=O)cc2)[C@H](NC(=O)c2ccc3c(Cl)c[nH]c3c2)C1

- Ki (Coagulation factor X): 0.0039 µM
Structure (SMILES): CC(=O)N1C[C@H](NC(=O)c2ccc(-n3ccccc3=O)cc2)[C@H](NC(=O)c2ccc3c(Cl)c[nH]c3c2)C1

- Ki (Coagulation factor X): 0.0045 µM
Structure (SMILES): O=C(N[C@H]1CN(C(=O)OCC2c3ccccc3-c3ccccc32)C[C@H]1NC(=O)c1ccc(Cl)s1)c1ccc(-n2ccccc2=O)cc1

Structure (SMILES): CC(C)(C)C(=O)N1C[C@H](NC(=O)c2ccc(-n3ccccc3=O)cc2)[C@H](NC(=O)c2ccc(Cl)s2)C1
- Ki (Coagulation factor X): 0.0017 µM
- IC50 [1]: > 100 µM

Structure (SMILES): CS(=O)(=O)N1C[C@H](NC(=O)c2ccc(-n3ccccc3=O)cc2)[C@H](NC(=O)c2ccc(Cl)s2)C1
- Ki (Coagulation factor X): 0.00044 µM
- CL (Liver microsomes): 0 nmol/mg/min
- IC50 [1]: > 100 µM

Structure (SMILES): O=C(N[C@H]1CN(C(=O)C2CC2)C[C@H]1NC(=O)c1ccc(Cl)s1)c1ccc(-n2ccccc2=O)cc1
- Ki (Coagulation factor X): 0.0021 µM
- IC50 [1]: > 100 µM

Structure (SMILES): O=C(N[C@H]1CN(C(=O)N2CCCC2)C[C@H]1NC(=O)c1ccc(Cl)s1)c1ccc(-n2ccccc2=O)cc1
- Ki (Coagulation factor X): 0.0017 µM
- IC50 [1]: > 100 µM

Structure (SMILES): O=C(N[C@H]1CN(C(=O)OCC2c3ccccc3-c3ccccc32)C[C@H]1NC(=O)c1ccc2c(Cl)c[nH]c2c1)c1ccc(-n2ccccc2=O)cc1
- Ki (Coagulation factor X): 0.163 µM
- IC50 [1]: > 100 µM

- Ki (Coagulation factor X): 0.00084 µM
Structure (SMILES): O=C(N[C@H]1Cc2ccccc2[C@H]1NC(=O)c1ccc2c(Cl)c[nH]c2c1)c1ccc(-n2ccccc2=O)cc1

Structure (SMILES): CCS(=O)(=O)N1C[C@H](NC(=O)c2ccc(-n3ccccc3=O)cc2)[C@H](NC(=O)c2ccc(Cl)s2)C1
- Ki [2]: > 21 µM
- Ki (Coagulation factor X): 0.00064 µM
- CL (Liver microsomes): 0 nmol/mg/min
- IC50 [1]: > 100 µM
- Ki (Coagulation factor XI): 6.68 µM
- Ki (Coagulation factor VII): > 11 µM
- Ki [3]: > 20 µM
- Ki (Plasma kallikrein): > 10.8 µM
- Ki (Trypsin): > 5 µM
- Ki (Prothrombin): 3.95 µM
- Ki (Plasminogen): > 22 µM
- Ki [4]: > 21 µM
- Ki [5]: > 14 µM
- Papp [6]: < 1.5 ×10⁻⁶ cm/s
- clearance [7]: 25 mL/min/kg
- Vd [8]: 1.1 L/kg
- half-life [9]: 0.7 h
- half-life [10]: 1.3 h
- bioavailability [11]: 16%

- Ki (Coagulation factor X): 0.0029 µM
Structure (SMILES): COCCNC(=O)[C@H]1C[C@H](NC(=O)c2ccc(-n3ccccc3=O)cc2)[C@H](NC(=O)c2ccc(Cl)s2)C1

- Ki (Coagulation factor X): 0.001 µM
Structure (SMILES): O=C(N[C@@H]1Cc2ccccc2[C@@H]1NC(=O)c1ccc(-n2ccccc2=O)cc1)c1ccc2c(Cl)c[nH]c2c1

- Ki [2]: > 21 µM
- Ki (Coagulation factor X): 0.0026 µM
- CL (Liver microsomes): 0.031 nmol/mg/min
- Ki (Coagulation factor XI): > 11 µM
- Ki (Coagulation factor VII): > 11 µM
- Ki [3]: > 20 µM
- Ki (Trypsin): > 5 µM
- Ki (Prothrombin): > 12 µM
- Ki (Plasminogen): > 22 µM
- Ki [4]: > 21 µM
- Ki [5]: > 14 µM
- clearance [7]: 26.7 mL/min/kg
- Vd [8]: 1 L/kg
- half-life [9]: 1.2 h
- half-life [10]: 1.2 h
- bioavailability [11]: 97%
Structure (SMILES): O=C(N[C@H]1COC[C@H]1NC(=O)c1ccc(Cl)s1)c1ccc(-n2ccccc2=O)cc1

Structure (SMILES): CC(=O)N1C[C@H](NC(=O)c2ccc(-n3ccccc3=O)cc2)[C@H](NC(=O)c2ccc(Cl)s2)C1
- Ki [2]: > 21 µM
- Ki (Coagulation factor X): 0.00058 µM
- CL (Liver microsomes): 0 nmol/mg/min
- IC50 [1]: > 100 µM
- Ki (Coagulation factor XI): 10.2 µM
- Ki (Coagulation factor VII): > 11 µM
- Ki [3]: > 20 µM
- Ki (Plasma kallikrein): > 6 µM
- Ki (Trypsin): > 5 µM
- Ki (Prothrombin): 5.44 µM
- Ki (Plasminogen): > 22 µM
- Ki [4]: > 21 µM
- Ki [5]: > 14 µM
- Papp [6]: < 1.5 ×10⁻⁶ cm/s
- clearance [7]: 30 mL/min/kg
- Vd [8]: 2.4 L/kg
- half-life [9]: 0.8 h
- half-life [10]: 0.8 h
- bioavailability [11]: 5%

Structure (SMILES): O=C(N[C@H]1CNC[C@H]1NC(=O)c1ccc(Cl)s1)c1ccc(-n2ccccc2=O)cc1
- Ki (Coagulation factor X): 0.0095 µM
- CL (Liver microsomes): 0 nmol/mg/min
- IC50 [1]: > 100 µM

- Ki (Coagulation factor X): 0.0016 µM
Structure (SMILES): O=C(N[C@H]1C[C@H](C(=O)N2CCOCC2)C[C@H]1NC(=O)c1ccc(Cl)s1)c1ccc(-n2ccccc2=O)cc1

Structure (SMILES): COCCOC(=O)N1C[C@H](NC(=O)c2ccc(-n3ccccc3=O)cc2)[C@H](NC(=O)c2ccc(Cl)s2)C1
- Ki (Coagulation factor X): 0.00093 µM
- IC50 [1]: > 100 µM

Structure (SMILES): CCC(=O)N1C[C@H](NC(=O)c2ccc(-n3ccccc3=O)cc2)[C@H](NC(=O)c2ccc(Cl)s2)C1
- Ki (Coagulation factor X): 0.002 µM
- IC50 [1]: > 100 µM

Structure (SMILES): COCC(=O)N1C[C@H](NC(=O)c2ccc(-n3ccccc3=O)cc2)[C@H](NC(=O)c2ccc(Cl)s2)C1
- Ki (Coagulation factor X): 0.00036 µM
- IC50 [1]: > 100 µM

Source: ChEMBL document CHEMBL1149671, “Enantiopure five-membered cyclicdiamine derivatives as potent and selective inhibitors of factor Xa. Improving in vitro metabolic stability via core modifications” (Bioorg Med Chem Lett, 2007)
